What all share (assay type): biochemical
For assay [1], the target named is IP3R2 (Mus musculus, UniProt Q9Z329). Description: Ca2+ release from stores of permeabilized DT40 cells. The method in brief: (§1)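 DT40 cells lacking all endogenous IP3R genes were stably transfected with the IP3R construct and selected with G418 (2 mg/ml). Intracellular stores were loaded with Mag-fluo-4, and cells were permeabilized with saponin (10 μg/ml) at 20 °C in cytosol-like medium (free Ca²⁺ 220 nM, pH 7.0). After MgATP (1.5 mM) loading reached steady state, IP3 was added with thapsigargin (1 μM). Release was expressed as a fraction of ionomycin (1 μM) release.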

The target in the next assay is IP3R3 (Rattus norvegicus, UniProt Q63269). Briefly: Ca2+ release from stores of permeabilized DT40 cells.
Assay [2] addresses IP3R2 (Mus musculus, UniProt Q9Z329, G1969A/G1971A/G1974A). Briefly: Ca2+ release from stores of permeabilized DT40-ΔATPB cells. The method in brief: as §1

The results in this text go back to article PMC2857138 (The Journal of Biological Chemistry, 2010).

The structures appear in SMILES notation.

The term EC50 denotes the midpoint of the concentration-response curve. A higher EC50 goes with weaker potency.

Sequence of IP3R2 (Mus musculus, UniProt Q9Z329) (Q9Z329 whole entry): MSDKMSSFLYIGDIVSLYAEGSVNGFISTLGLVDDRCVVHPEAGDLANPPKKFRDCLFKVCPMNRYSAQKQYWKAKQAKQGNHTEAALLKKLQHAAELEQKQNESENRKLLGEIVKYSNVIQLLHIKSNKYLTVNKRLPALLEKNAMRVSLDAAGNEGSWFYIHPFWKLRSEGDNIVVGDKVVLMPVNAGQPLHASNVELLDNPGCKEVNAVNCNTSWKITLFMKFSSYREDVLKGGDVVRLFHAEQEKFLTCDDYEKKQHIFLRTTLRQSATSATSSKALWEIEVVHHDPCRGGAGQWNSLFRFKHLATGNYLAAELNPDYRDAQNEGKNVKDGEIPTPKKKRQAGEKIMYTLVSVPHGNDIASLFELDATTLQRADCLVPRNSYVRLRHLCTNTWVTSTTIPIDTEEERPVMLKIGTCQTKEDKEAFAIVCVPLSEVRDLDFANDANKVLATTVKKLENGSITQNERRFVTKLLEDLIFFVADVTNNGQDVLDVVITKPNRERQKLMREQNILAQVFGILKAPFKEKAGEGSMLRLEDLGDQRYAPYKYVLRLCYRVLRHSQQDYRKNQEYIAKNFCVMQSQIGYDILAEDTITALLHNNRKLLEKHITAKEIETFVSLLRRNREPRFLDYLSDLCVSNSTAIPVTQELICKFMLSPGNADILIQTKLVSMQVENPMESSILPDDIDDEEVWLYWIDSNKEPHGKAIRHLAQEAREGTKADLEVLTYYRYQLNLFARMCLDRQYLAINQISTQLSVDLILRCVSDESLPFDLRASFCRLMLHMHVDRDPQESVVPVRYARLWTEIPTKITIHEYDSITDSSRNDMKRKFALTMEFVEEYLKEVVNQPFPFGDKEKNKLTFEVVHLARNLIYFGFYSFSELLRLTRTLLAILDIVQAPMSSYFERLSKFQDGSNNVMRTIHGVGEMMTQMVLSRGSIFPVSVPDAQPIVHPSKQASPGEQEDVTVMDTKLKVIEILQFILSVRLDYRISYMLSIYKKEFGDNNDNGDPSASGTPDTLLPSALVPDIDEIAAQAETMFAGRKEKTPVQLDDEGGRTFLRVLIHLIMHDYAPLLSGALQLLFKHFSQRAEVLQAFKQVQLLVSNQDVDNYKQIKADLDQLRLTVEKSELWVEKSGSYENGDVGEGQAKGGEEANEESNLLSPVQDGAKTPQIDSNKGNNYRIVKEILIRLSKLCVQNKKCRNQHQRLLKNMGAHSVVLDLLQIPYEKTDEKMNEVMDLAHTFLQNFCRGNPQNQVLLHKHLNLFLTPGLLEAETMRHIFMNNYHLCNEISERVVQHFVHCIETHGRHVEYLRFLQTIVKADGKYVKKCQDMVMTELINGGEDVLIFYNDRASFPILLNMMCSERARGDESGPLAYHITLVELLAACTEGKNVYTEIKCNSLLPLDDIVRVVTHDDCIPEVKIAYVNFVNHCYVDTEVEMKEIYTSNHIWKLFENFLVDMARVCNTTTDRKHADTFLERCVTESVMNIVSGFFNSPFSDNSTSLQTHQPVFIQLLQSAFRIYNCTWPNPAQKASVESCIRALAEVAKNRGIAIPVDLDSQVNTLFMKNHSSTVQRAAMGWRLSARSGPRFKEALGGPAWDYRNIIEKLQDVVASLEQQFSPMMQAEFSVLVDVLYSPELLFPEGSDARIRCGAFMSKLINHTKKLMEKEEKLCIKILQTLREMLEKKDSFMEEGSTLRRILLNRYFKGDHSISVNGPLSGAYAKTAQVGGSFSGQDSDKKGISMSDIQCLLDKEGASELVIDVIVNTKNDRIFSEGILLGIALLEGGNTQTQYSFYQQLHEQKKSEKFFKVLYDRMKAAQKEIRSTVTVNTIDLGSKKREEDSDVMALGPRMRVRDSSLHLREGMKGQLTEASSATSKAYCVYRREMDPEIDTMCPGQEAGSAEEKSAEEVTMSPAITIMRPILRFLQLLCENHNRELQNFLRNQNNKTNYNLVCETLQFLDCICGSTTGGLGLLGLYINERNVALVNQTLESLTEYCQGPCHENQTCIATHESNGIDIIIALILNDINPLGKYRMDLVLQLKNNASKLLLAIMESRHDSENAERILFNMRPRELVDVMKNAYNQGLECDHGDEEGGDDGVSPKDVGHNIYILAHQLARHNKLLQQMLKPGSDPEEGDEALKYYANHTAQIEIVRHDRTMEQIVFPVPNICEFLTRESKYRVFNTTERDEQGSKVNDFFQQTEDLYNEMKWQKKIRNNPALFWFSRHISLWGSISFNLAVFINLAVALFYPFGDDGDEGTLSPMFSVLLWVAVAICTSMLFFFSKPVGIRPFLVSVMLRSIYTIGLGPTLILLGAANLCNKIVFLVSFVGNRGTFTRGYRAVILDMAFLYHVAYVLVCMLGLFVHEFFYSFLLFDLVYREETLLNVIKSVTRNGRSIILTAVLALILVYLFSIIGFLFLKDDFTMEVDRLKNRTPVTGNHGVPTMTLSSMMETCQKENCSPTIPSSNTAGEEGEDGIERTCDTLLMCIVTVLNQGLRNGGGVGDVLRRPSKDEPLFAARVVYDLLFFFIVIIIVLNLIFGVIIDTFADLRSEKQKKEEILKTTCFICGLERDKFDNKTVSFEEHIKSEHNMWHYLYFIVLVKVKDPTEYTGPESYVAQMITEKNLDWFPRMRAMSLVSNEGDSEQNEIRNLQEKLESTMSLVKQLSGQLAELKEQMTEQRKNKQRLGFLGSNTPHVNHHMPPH

Turning to `O=P(O)(O)O[C@@H]1[C@H](O)[C@H](O)[C@@H](OP(=O)(O)O)[C@H](OP(=O)(O)O)[C@H]1O` [IP3], the EC50 at IP3R2 [1] came out at 74 ± 10 nM; at IP3R3 it was 255 ± 9 nM; at IP3R2 [2] it was 246 ± 17 nM.
